Results pooled from the literature.
Effect on: cell growth or viability

Structure (SMILES)	cell line	technique	concentration	time	endpoint	value
CNC(=O)c1cc(Oc2ccc(NC(=O)Nc3ccc(Cl)c(C(F)(F)F)c3)cc2)ccn1	WM 266-4	MTT	100 µM	48 h	viability	33.9%
CN1C(=O)/C(=N\NC(=O)c2cc3ccccc3[nH]2)c2ccccc21	ZR75	–	30 µM	–	inhibition	73.1%
Cc1ccc(C(CS(=O)(=O)c2ccccc2)=NNC2=NC(=O)C(=NNc3ccccc3)S2)cc1	WM 266-4	MTT	100 µM	48 h	viability	35.7%
CN1C(=O)/C(=N\NC(=O)c2cc3ccccc3[nH]2)c2cc(Br)ccc21	ZR75	–	30 µM	–	inhibition	90.2%
Cn1c(=O)c(NN=C2C(=O)Nc3ccccc32)nc2ccccc21	ZR75	–	30 µM	–	inhibition	52.1%
O=C(N/N=C1\C(=O)N(c2ccccc2)c2ccccc21)c1cc2ccccc2[nH]1	ZR75	–	30 µM	–	inhibition	92.2%
Cc1ccc2c(c1)C(=NNc1nnc(Cc3ccccc3)c3ccccc13)C(=O)N2	ZR75	–	30 µM	–	inhibition	69.6%
S=C([S][Au-][P+](CCCCCC[P+]([Au-][S]C(=S)n1cccn1)(c1ccccc1)c1ccccc1)(c1ccccc1)c1ccccc1)n1cccn1	KM12	–	–	–	GI50	0.434 µM
COc1ccc(C2=Nn3c(NN=C4C(=O)Nc5ccc(OC)cc54)nnc3SC2)cc1	SR	SRB	10 µM	–	inhibition	36%
CCN(CC)CCNC(=O)c1c(C)[nH]c(/C=C2\C(=O)Nc3ccc(F)cc32)c1C	ZR75	–	30 µM	–	inhibition	90.7%
COc1cccc(Oc2ccccc2NC(=O)CNC(=O)c2cccc3ccccc23)c1	SR	SRB	–	48 h	GI50	0.115 µM
CC(C)(C)c1nc(-c2cccc(NS(=O)(=O)c3c(F)cccc3F)c2F)c(-c2ccnc(N)n2)s1	WM 266-4	MTT	100 µM	48 h	viability	38.1%
C=CC(=O)N1CCC[C@@H](n2nc(-c3ccc(Oc4ccccc4)cc3)c3c(N)ncnc32)C1	JeKo-1	ATP luminescence	–	72 h	GI50	20.1 µM
Cc1ccc(C(CS(=O)(=O)c2ccccc2)=NNc2nc(-c3ccc(OCCCCOc4ccc(-c5csc(NN=C(CS(=O)(=O)c6ccccc6)c6ccc(C)cc6)n5)cc4)cc3)cs2)cc1	WM 266-4	MTT	0.4 µM	48 h	viability	77%
COc1ccc2c(c1)C(=NNc1nnc(Cc3ccccc3)c3ccccc13)C(=O)N2	ZR75	–	30 µM	–	inhibition	30.9%
Cc1ccc(C(CS(=O)(=O)c2ccccc2)=NN=C2N=C(c3ccc(Br)cc3)CS2)cc1	WM 266-4	MTT	25 µM	48 h	viability	42.1%
Cn1c(=O)c(NN=C2C(=O)Nc3ccc(F)cc32)nc2ccccc21	ZR75	–	30 µM	–	inhibition	22.6%
NC(=S)NN=C(CS(=O)(=O)c1ccccc1)c1ccc(F)cc1	WM 266-4	MTT	100 µM	48 h	viability	24.4%
COc1ccc(-c2nc(NN=C3C(=O)Nc4ccc(Br)cc43)c3ccccc3n2)cc1OC	ZR75	–	10 µM	–	inhibition	78.8%
O=C(Nc1cnn2ccc(N3CCC[C@@H]3c3cc(F)ccc3F)nc12)N1CC[C@H](O)C1	KM12	ATP luminescence	–	72 h	IC50	> 50 µM
O=C1Nc2ccc(Cl)cc2/C1=N/NC(=O)c1cc2ccccc2[nH]1	ZR75	–	30 µM	–	inhibition	53.9%
COc1ccc2c(c1)C(=NNc1nc(-c3ccc(OC)c(OC)c3)nc3ccccc13)C(=O)N2	ZR75	–	30 µM	–	inhibition	23.1%
CN1CCN(c2ccc(C(=O)Nc3n[nH]c4ccc(Cc5cc(F)cc(F)c5)cc34)c(NC3CCOCC3)c2)CC1	KM12	ATP luminescence	–	72 h	IC50	23.6 µM
Cn1c(=O)c(NN=C2C(=O)Nc3ccc(Cl)cc32)nc2ccccc21	ZR75	–	30 µM	–	inhibition	29.8%
O=C1Nc2ccccc2/C1=N/NC(=O)c1cc2ccccc2[nH]1	ZR75	–	30 µM	–	inhibition	57.7%
